The source made the active and inactive calls. No cut-off for these calls is given here.
Legend:
[1] = target: 3',5'-cyclic-AMP phosphodiesterase 4A (Homo sapiens, UniProt P27815); assay: Inhibition of human PDE4A by IMAP fluorescence polarization technology
[2] = Intrinsic clearance in rat microsomes; type: ADME, Microsome
[3] = Metabolic stability in rat assessed as half life; type: ADME, organism-based; conditions: in vivo
[4] = target: cAMP and cAMP-inhibited cGMP 3',5'-cyclic phosphodiesterase 10A (Homo sapiens, UniProt Q9Y233); assay: Inhibition of PDE10A1
[5] = Inhibition of PDE4 expressed in HEK293 cells coexpressing G-protein coupled receptor and cyclic nucleotide gated ion channel by fluorescence assay; type: cell-based
Procedure, shortened: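 PDE4-expressing reporter cells plated at 1000 cells/well in DMEM with penicillin/streptomycin and 2%, 5%, 10% or 20% fetal calf serum, 12 hr at 37 °C, 5% CO₂. Membrane potential dye 1 hr at room temperature, then compound pin-transferred from DMSO serial dilutions (final DMSO under 0.5%). Tested in duplicate.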

[6] = target: T1, cGMP-inhibited 3',5'-cyclic phosphodiesterase 3A (Homo sapiens, UniProt Q14432)
T1 sequence (Q14432 whole entry): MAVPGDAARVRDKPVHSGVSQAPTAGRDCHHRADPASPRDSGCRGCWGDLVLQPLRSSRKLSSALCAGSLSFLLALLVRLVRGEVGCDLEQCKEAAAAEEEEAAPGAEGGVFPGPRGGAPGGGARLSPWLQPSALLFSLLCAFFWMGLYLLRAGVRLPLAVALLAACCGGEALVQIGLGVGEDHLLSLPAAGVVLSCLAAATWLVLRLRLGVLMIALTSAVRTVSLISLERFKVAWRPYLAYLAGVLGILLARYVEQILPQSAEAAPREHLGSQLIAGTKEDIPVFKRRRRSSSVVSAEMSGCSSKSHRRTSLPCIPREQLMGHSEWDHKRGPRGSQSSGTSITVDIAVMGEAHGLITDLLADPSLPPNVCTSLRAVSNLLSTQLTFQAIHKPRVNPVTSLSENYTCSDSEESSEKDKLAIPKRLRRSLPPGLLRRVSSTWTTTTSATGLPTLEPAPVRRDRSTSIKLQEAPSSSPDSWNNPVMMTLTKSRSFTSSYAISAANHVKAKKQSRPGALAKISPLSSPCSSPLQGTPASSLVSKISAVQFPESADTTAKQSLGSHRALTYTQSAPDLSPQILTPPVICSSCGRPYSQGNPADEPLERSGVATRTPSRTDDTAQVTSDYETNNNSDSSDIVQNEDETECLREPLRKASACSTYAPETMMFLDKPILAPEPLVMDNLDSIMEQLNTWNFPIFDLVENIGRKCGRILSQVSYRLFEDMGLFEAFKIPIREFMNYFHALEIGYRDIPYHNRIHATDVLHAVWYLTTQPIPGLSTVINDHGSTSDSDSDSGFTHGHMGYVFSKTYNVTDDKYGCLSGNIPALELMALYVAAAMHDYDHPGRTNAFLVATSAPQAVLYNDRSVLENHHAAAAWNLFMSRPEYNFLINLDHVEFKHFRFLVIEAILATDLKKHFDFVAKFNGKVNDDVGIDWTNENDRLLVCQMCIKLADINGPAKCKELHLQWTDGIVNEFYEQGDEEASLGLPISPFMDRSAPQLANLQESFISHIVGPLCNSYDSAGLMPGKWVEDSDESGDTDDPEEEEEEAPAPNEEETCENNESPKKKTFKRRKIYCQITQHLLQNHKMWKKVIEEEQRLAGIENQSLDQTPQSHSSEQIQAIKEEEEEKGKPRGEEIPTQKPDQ

[7] = target: cGMP-inhibited 3',5'-cyclic phosphodiesterase 3B (Homo sapiens, UniProt Q13370)
[8] = target: Beta-2 adrenergic receptor (Homo sapiens) (UniProt P07550); assay: Inhibition of beta2 adrenergic receptor expressed in HEK293 cells co-transfected with PKA fragments Reg-F[1] and cat-F[2]-fused renilla luciferase assessed as effect on receptor regulated increase in cAMP accumulation at 10 uM after 30 mins by protein-fragment complementation assay; type: functional, cell-based
Sequence of Beta-2 adrenergic receptor (Homo sapiens) (P07550 whole entry, looked up, the tested form may be a part): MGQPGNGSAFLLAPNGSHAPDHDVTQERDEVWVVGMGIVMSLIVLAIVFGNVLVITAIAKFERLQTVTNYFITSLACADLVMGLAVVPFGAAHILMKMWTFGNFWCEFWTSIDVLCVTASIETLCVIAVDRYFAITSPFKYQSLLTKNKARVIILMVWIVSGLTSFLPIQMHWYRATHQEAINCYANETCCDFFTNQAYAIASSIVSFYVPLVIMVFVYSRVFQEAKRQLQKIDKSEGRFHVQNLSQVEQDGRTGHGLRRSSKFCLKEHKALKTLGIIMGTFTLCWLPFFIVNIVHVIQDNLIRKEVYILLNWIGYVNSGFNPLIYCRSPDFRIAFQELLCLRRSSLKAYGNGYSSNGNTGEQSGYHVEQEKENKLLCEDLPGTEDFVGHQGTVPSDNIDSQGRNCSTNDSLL
Procedure, shortened: (§1)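 Stable β2AR-HEK293 cells grown in DMEM with 10% fetal bovine serum and transiently transfected with the Rluc PCA PKA reporter. Compounds added 48 h after transfection. Medium exchanged for PBS and bioluminescence read on a luminometer immediately after treatment.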

[9] = target: Beta-2 adrenergic receptor (Homo sapiens) (UniProt P07550); assay: (§2) Inhibition of beta2 adrenergic receptor expressed in HEK293 cells co-transfected with PKA fragments Reg-F[1] and cat-F[2]-fused renilla luciferase assessed as effect on receptor regulated increase in cAMP accumulation at 100 uM after 30 mins by protein-fragment complementation assay; type: functional, cell-based; procedure, shortened: as §1
[10] = target: Dual specificity calcium/calmodulin-dependent 3',5'-cyclic nucleotide phosphodiesterase 1A (Homo sapiens) (UniProt P54750); assay: Inhibition of PDE1A at 10 uM
[11] = target: T2, Dual specificity calcium/calmodulin-dependent 3',5'-cyclic nucleotide phosphodiesterase 1B (Homo sapiens, UniProt Q01064); assay: Inhibition of PDE1B at 10 uM
T2 sequence (Q01064 whole entry): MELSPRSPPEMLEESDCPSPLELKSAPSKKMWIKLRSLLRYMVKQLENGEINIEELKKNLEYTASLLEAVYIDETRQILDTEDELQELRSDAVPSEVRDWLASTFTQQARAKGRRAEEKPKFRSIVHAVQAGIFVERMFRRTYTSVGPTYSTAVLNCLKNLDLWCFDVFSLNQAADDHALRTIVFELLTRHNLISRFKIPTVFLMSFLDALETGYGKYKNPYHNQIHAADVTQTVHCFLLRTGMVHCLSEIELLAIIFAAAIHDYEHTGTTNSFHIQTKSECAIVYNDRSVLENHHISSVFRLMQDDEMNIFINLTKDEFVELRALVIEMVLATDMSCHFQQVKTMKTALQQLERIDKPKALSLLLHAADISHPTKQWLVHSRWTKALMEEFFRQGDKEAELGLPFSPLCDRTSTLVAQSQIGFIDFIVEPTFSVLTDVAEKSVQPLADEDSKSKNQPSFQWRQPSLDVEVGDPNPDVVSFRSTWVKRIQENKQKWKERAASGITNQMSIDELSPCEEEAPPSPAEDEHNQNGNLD

[12] = target: T3, Dual specificity calcium/calmodulin-dependent 3',5'-cyclic nucleotide phosphodiesterase 1C (Homo sapiens, UniProt Q14123); assay: Inhibition of PDE1C at 10 uM
T3 sequence (Q14123 whole entry): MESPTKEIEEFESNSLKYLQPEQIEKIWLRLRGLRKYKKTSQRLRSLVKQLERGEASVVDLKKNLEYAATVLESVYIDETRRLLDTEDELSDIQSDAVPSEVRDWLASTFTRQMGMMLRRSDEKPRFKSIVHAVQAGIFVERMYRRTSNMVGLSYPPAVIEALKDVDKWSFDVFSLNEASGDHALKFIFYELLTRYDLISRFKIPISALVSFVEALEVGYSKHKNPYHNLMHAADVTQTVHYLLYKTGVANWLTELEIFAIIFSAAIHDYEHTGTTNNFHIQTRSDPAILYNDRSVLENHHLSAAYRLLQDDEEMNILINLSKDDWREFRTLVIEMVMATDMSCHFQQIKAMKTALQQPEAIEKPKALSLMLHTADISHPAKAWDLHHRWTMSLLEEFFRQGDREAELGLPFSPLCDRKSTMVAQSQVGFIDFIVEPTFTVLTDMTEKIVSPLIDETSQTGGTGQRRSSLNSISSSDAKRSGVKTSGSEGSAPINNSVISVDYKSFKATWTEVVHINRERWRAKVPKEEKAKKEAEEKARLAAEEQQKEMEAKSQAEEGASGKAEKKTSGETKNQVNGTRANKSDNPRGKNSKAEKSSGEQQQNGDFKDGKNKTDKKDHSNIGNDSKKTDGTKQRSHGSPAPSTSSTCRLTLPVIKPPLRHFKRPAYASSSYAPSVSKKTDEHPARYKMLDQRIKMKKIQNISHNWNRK

[13] = target: cGMP-dependent 3',5'-cyclic phosphodiesterase (Homo sapiens) (UniProt O00408); assay: Inhibition of PDE2A at 10 uM
[14] = target: T1, cGMP-inhibited 3',5'-cyclic phosphodiesterase 3A; assay: Inhibition of PDE3A at 10 uM
[15] = target: cGMP-specific 3',5'-cyclic phosphodiesterase (Homo sapiens) (UniProt O76074); assay: Inhibition of PDE5A1 at 10 uM
[16] = target: T4, High affinity 3',5'-cyclic-AMP phosphodiesterase 7A (Homo sapiens, UniProt Q13946); assay: Inhibition of PDE7A at 10 uM
T4 sequence (Q13946 whole entry): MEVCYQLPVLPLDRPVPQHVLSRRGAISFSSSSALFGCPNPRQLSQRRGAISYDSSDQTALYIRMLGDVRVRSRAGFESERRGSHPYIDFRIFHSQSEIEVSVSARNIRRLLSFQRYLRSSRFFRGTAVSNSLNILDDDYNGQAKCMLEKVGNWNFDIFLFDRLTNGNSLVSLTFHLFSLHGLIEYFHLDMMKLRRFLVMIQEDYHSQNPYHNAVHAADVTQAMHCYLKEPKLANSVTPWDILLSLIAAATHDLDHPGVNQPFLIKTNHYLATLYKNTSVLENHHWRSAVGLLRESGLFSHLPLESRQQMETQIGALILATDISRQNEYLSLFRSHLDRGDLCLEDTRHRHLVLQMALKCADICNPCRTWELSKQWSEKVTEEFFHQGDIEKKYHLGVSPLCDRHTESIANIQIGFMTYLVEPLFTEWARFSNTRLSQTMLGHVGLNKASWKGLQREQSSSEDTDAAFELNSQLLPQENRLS

[17] = target: T5, 3',5'-cyclic-AMP phosphodiesterase 7B (Homo sapiens, UniProt Q9NP56); assay: Inhibition of PDE7B at 10 uM
T5 sequence (Q9NP56 whole entry): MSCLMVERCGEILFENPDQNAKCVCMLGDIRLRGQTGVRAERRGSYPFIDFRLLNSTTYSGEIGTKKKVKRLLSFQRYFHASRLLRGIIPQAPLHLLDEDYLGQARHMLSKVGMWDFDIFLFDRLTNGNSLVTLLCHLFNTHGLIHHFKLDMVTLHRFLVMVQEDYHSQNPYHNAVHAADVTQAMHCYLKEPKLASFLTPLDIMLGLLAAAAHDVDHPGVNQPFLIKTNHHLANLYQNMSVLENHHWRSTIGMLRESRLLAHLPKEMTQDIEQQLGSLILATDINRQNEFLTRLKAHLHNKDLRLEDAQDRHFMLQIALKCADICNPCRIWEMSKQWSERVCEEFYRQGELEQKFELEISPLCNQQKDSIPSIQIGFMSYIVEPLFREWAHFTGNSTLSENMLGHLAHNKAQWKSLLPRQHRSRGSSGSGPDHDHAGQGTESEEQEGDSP

[18] = Inhibition of PDE4A1A
[19] = target: Beta-2 adrenergic receptor (Homo sapiens) (UniProt P07550); assay: as §2, with “PKA activation” for “increase in cAMP accumulation”, “assay in presence of inverse agonist ICI-118551” for “assay”; type: functional, cell-based; procedure, shortened: as §1
[20] = target: T3, Dual specificity calcium/calmodulin-dependent 3',5'-cyclic nucleotide phosphodiesterase 1C; assay: Inhibition of PDE1C
[21] = target: T4, High affinity 3',5'-cyclic-AMP phosphodiesterase 7A; assay: Inhibition of PDE7A
[22] = target: T5, 3',5'-cyclic-AMP phosphodiesterase 7B; assay: Inhibition of PDE7B
[23] = target: Beta-2 adrenergic receptor (Homo sapiens) (UniProt P07550); assay: Inhibition of beta2 adrenergic receptor expressed in HEK293 cells co-transfected with PKA fragments Reg-F[1] and cat-F[2]-fused renilla luciferase assessed as effect on receptor regulated PKA activation at 100 uM after 30 mins by protein-fragment complementation assay; type: cell-based; procedure, shortened: as §1
[24] = target: T2, Dual specificity calcium/calmodulin-dependent 3',5'-cyclic nucleotide phosphodiesterase 1B
[25] = target: Beta-2 adrenergic receptor (Homo sapiens) (UniProt P07550); assay: Inhibition of beta2 adrenergic receptor expressed in HEK293 cells co-transfected with PKA fragments Reg-F[1] and cat-F[2]-fused renilla luciferase assessed as dissociation of PKA fragments after 2 mins by real time kinetic study relative to inverse agonist ICI-118551; type: functional, cell-based
Procedure, shortened: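 Stable β2AR-HEK293 cells grown in DMEM with 10% fetal bovine serum and transiently transfected with plasmids carrying the Rluc PCA PKA reporter (FuGENE-6). Cells were treated with compounds 48 h after transfection. Immediately after treatment, the medium was exchanged for PBS and bioluminescence was read on a luminometer.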

Sequence of 3',5'-cyclic-AMP phosphodiesterase 4A (P27815 whole entry): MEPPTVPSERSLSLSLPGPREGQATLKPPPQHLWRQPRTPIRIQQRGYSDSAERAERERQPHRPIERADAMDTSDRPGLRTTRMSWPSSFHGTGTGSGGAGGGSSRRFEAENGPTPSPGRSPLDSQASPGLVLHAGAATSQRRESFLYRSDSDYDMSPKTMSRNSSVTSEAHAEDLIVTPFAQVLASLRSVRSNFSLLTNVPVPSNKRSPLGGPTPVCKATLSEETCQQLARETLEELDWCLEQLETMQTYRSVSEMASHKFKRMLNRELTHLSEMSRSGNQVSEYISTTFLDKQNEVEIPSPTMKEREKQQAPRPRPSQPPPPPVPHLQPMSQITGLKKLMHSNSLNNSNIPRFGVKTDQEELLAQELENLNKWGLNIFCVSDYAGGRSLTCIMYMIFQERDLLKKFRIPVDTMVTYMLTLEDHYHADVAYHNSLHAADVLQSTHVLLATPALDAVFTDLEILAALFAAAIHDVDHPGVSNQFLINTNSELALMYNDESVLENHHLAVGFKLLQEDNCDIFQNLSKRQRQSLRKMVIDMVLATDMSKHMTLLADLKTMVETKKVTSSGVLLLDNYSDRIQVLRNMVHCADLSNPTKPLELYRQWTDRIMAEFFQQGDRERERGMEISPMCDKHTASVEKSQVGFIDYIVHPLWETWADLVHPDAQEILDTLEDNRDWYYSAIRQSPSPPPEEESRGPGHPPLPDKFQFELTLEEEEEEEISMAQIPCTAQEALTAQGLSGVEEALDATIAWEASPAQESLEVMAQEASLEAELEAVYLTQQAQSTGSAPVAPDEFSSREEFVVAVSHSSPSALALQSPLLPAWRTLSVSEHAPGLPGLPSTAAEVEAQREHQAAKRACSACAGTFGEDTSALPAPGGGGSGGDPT

## COc1ccc(C2=Nn3c(nnc3-c3ccccc3OC)SC2)cc1OC1CCCC1
[1]
  IC50: 32 nM

## Fc1ccccc1-c1nnc2n1N=C(c1ccc(OC(F)F)c(OCC3CC3)c1)CS2
[1]
  IC50: 53 nM

## FC(F)Oc1ccc(C2=Nn3c(nnc3-c3ccccc3Cl)SC2)cc1OCC1CC1
[1]
  IC50: 37 nM

## COc1ccc(C2=Nn3c(nnc3-c3ccccc3F)SC2)cc1OC1CCCC1
[1]
  IC50: 33 nM

## COc1ccc(OC)c(-c2nnc3n2N=C(c2ccc(OC)c(OC)c2)CS3)c1
[2]
  microsomal CLint: > 300 µL/min/mg
[3]
  half-life: 3 min
[4]; read-out: IC50
  IC50: 823 nM
[5]
  EC50: 18.7 nM
[6]
  IC50: 1700 nM
[7]
  IC50: 720 nM

## COc1ccc(C2=Nn3c(nnc3-c3ccccc3Cl)SC2)cc1O[C@@H]1CCOC1
[1]
  IC50: 3.8 nM

## COc1ccc(OC)c(-c2nnc3n2N=C(c2ccc(OC(F)F)c(OCC4CC4)c2)CS3)c1
[2]
  microsomal CLint: > 300 µL/min/mg
[3]
  half-life: 3 min

## COc1ccc(C2=Nn3c(nnc3-c3ccccc3F)SC2)cc1O[C@@H]1CCOC1
[1]
  IC50: 8.6 nM

## COc1ccc(OC)c(-c2nnc3ccc(-c4ccc(OC)c(O[C@@H]5CCOC5)c4)nn23)c1
[8]
  inhibition: Active
[9]
  inhibition: Active
[10]
  inhibition: 32%
[11]
  inhibition: 56%
[12]
  inhibition: 74%
[13]
  inhibition: 54%
[14]
  inhibition: 54%
[15]
  inhibition: 51%
[16]
  inhibition: 59%
[17]
  inhibition: 35%
[2]
  microsomal CLint: > 300 µL/min/mg
[3]
  half-life: 3 min
[18]
  IC50: 0.6 nM
[5]
  EC50: 34.2 nM

## COc1ccc(C2=Nn3c(nnc3-c3ccccc3OC)SC2)cc1OCC1CC1
[1]
  IC50: 35 nM

## COc1ccc(OC)c(-c2nnc3n2N=C(c2ccc(OC)c(OCC4CC4)c2)CS3)c1
[2]
  microsomal CLint: > 300 µL/min/mg
[3]
  half-life: 3 min

## COc1ccc(C2CNC(=O)C2)cc1OC1CCCC1 (stereo not given) [ROLIPRAM]
[19]
  inhibition: inactive
[4]
  IC50: Not Active
[20]
  IC50: Not Active
[21]
  IC50: Not Active
[22]
  IC50: Not Active
[23]
  inhibition: Active
[24]
  IC50: Not Active

## COc1ccc(C2=Nn3c(nnc3-c3ccccc3OC)SC2)cc1OC1CCOC1 (stereo not given)
[1]
  IC50: 20 nM

## COc1ccc(OC)c(-c2nnc3n2N=C(c2ccc(OC)c(O[C@@H]4CCOC4)c2)CS3)c1
[8]
  inhibition: Active
[9]
  inhibition: Active
[25]
  inhibition: 25%
[10]
  inhibition: 36%
[11]
  inhibition: 52%
[12]
  inhibition: 49%
[13]
  inhibition: 68%
[14]
  inhibition: 56%
[15]
  inhibition: 58%
[16]
  inhibition: 48%
[17]
  inhibition: 43%
[2]
  microsomal CLint: > 300 µL/min/mg
[3]
  half-life: 3 min
[5]
  EC50: 2.3 nM

## COc1ccc(OC)c(-c2nnc3n2N=C(c2ccc(OC)c(OC4CCCC4)c2)CS3)c1
[2]
  microsomal CLint: > 300 µL/min/mg
[3]
  half-life: 3 min

## COc1ccc(C2=Nn3c(nnc3-c3ccccc3Cl)SC2)cc1OC1CCCC1
[1]
  IC50: 26 nM

## COc1ccc(C2=Nn3c(nnc3-c3ccccc3OC)SC2)cc1O[C@@H]1CCOC1
[1]
  IC50: 11 nM

## COc1ccc(OC)c(-c2nnc3ccc(-c4ccc(OC)c(O[C@H]5CCOC5)c4)nn23)c1
[2]
  microsomal CLint: > 300 µL/min/mg
[3]
  half-life: 3 min

## COc1ccc(OC)c(-c2nnc3n2N=C(c2ccc(OC)c(OC4CCOC4)c2)CS3)c1 (racemic)
[2]
  microsomal CLint: > 300 µL/min/mg
[3]
  half-life: 3 min

## COc1ccccc1-c1nnc2n1N=C(c1ccc(OC(F)F)c(OCC3CC3)c1)CS2
[1]
  IC50: 35 nM

## COc1ccc(C2=Nn3c(nnc3-c3ccccc3F)SC2)cc1OC1CCOC1 (stereo not given)
[1]
  IC50: 11 nM

## COc1ccc(C2=Nn3c(nnc3-c3ccccc3Cl)SC2)cc1OC1CCOC1 (stereo not given)
[1]
  IC50: 9.8 nM

## COc1ccc(C2=Nn3c(nnc3-c3ccccc3Cl)SC2)cc1OCC1CC1
[1]
  IC50: 21 nM

From ChEMBL document CHEMBL1151934, “Exploration and optimization of substituted triazolothiadiazines and triazolopyridazines as PDE4 inhibitors” (Bioorg Med Chem Lett, 2009)
